In ChEMBL document CHEMBL1129476, “In vivo activity and hydrophobicity of cytostatic aziridinyl quinones” (J Med Chem, 1996):

Columns and labels:
[1] = E1/2 for the half-wave potential at pH=7.0 in V57; assay type: ADME
[2] = (§1) DNA cross link ratio at pH=5.0 and 50 umol/L compound; assay type: functional
[3] = tested on: B16; assay: log 1/D125 or the dose (mmol/kg) to give 125%T/C ratio (B16) in vivo; assay type: functional, Mus musculus
[4] = log 1/LD50 for LD50 (mmol/kg); assay type: ADME
[5] = tested on: L1210; assay: log 1/D125 for the dose (mmol/kg) to give 125%T/C ratio (L1210) in vivo; assay type: functional, Mus musculus
[6] = Observed rate of hydrolysis (logKobs) (pH=4.0); assay type: ADME
Outline: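 Hydrolysis followed by cyclic voltammetry at 20 °C in deaerated 0.1 M acetate buffers (pH 5.0–3.5) or 0.02 M NaH2PO4 (pH 3.5, 3.0), ionic strength 0.1 M (NaNO3). Decrease of the parent cathodic peak tracked over time. Pseudo-first-order kobs from linear regression of log concentration versus time.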

[7] = log 1/anion production.; assay type: functional
[8] = Electrochemically observed pKa (pKred) of aziridines; assay type: physicochemical; conditions: read-out: pKred
[9] = tested on: L1210; assay: log 1/ID75 for the in vitro clonogenic L1210 assay with ID75 in umol/L; assay type: functional, Mus musculus
[10] = tested on: Fungi; assay: (§2) log 1/MIC for fungi in mmol/L; assay type: functional
[11] = log KGSH for the rate k of glutathione (GSH) consumption in 1/s; assay type: functional
[12] = tested on: Nucleic Acid; assay: as §1; assay type: functional
[13] = Partition coefficient (logP); assay type: physicochemical; conditions: octanol/water
Outline: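 Micro shake-flask: buffered aqueous compound solution (pH 6.50) shaken with an equal volume of water-saturated 1-octanol at room temperature, 3 × 120 s. Centrifuged 14000g, 15 min. Aqueous phase analysed by RP-HPLC against the unshaken solution (methanol 30, 50 or 70 wt%, 1.0 mL/min, UV 254 nm). Run in duplicate, or quadruplicate if needed.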

[14] = HPLC capacity factor (logK); assay type: ADME
[15] = as §2; assay type: functional

CC1=C(N2CC2C)C(=O)C(Br)=C(N2CC2C)C1=O (stereo not given)
E 1/2 [1]: -0.194 | lnK [2]: 0.03 | Log 1/D125 (mM kg-1) [3]: 1.71 | Log 1/LD50 (mM kg-1) [4]: 1.59 | Log 1/D125 (L1210) (mM kg-1) [5]: 1.79 | Log Kobs [6]: -3.85 | Log 1/conc (mM min-1 L-1) [7]: 2.5 | pKa [8]: 9.2 | Log 1/ID75 (uM L-1) [9]: 2.66 | Log 1/MIC (mM L-1) [10]: 1.01

O=C1C=C(N2CC2)C(=O)C=C1N1CC1
Log k GSH (s-1) [11]: -3.24 | E 1/2 [1]: -0.105 | DNA cross-link ratio [12]: 0.29 | Log 1/D125 (mM kg-1) [3]: 3.16 | Log 1/LD50 (mM kg-1) [4]: 1.8 | Log 1/D125 (L1210) (mM kg-1) [5]: 2.77 | Log Kobs [6]: -2.57 | Log 1/conc (mM min-1 L-1) [7]: 2.09 | pKa [8]: 7.5 | logP [13]: 0.18 | Log 1/ID75 (uM L-1) [9]: 1.68 | Log 1/MIC (mM L-1) [10]: 2.58

COC(COC(N)=O)C1=C(N2CC2)C(=O)C(C)=C(N2CC2)C1=O (stereo not given) [CARBOQUONE]
Log k GSH (s-1) [11]: -5.15 | E 1/2 [1]: -0.182 | DNA cross-link ratio [12]: 0.26 | Log 1/D125 (mM kg-1) [3]: 3.32 | Log 1/LD50 (mM kg-1) [4]: 1.73 | Log K [14]: -0.438 | Log 1/D125 (L1210) (mM kg-1) [5]: 3.21 | Log Kobs [6]: -3.65 | Log 1/conc (mM min-1 L-1) [7]: 0.57 | pKa [8]: 8.6 | logP [13]: -0.15 | Log 1/ID75 (uM L-1) [9]: 1.05 | Log 1/MIC (mM L-1) [10]: -1.19

CCOC(=O)NC1=C(N2CC2)C(=O)C(NC(=O)OCC)=C(N2CC2)C1=O [DIAZIQUONE]
Log k GSH (s-1) [11]: -4.64 | E 1/2 [1]: -0.149 | DNA cross-link ratio [12]: 0.14 | Log 1/D125 (mM kg-1) [3]: 2.32 | Log 1/LD50 (mM kg-1) [4]: 1.54 | Log K [14]: -0.48 | Log 1/D125 (L1210) (mM kg-1) [5]: 2.26 | Log Kobs [6]: -4.25 | Log 1/conc (mM min-1 L-1) [7]: 1.56 | pKa [8]: 8.3 | logP [13]: 0.04 | Log 1/ID75 (uM L-1) [9]: -0.57 | Log 1/MIC (mM L-1) [10]: -0.29

CCC1=C(N2CC2)C(=O)C(C)=C(N2CC2)C1=O
Log k GSH (s-1) [11]: -5 | E 1/2 [1]: -0.227 | DNA cross-link ratio [12]: 0.23 | Log 1/D125 (mM kg-1) [3]: 3.25 | Log 1/LD50 (mM kg-1) [4]: 1.46 | Log K [14]: 0.291 | Log Kobs [6]: -3.59 | Log 1/conc (mM min-1 L-1) [7]: 0.87 | pKa [8]: 8.7 | Log 1/MIC (mM L-1) [10]: 0.77

O=C1C(Br)=C(N2CC2)C(=O)C(Br)=C1N1CC1
Log K [14]: 0.474 | Log 1/MIC (mM L-1) [15]: 1.54 | Log Kobs [6]: -4.7 | Log 1/conc (mM min-1 L-1) [7]: 2.87 | Log 1/ID75 (uM L-1) [9]: 0.35

O=C1C=C(N2CC2)C(=O)C(N2CC2)=C1N1CC1 [TRIAZIQUONE]
Log k GSH (s-1) [11]: -3.14 | E 1/2 [1]: -0.171 | Log 1/D125 (mM kg-1) [3]: 3.8 | Log 1/LD50 (mM kg-1) [4]: 2.66 | Log 1/D125 (L1210) (mM kg-1) [5]: 3.52 | Log Kobs [6]: -2.85 | Log 1/conc (mM min-1 L-1) [7]: 1.32 | pKa [8]: 8 | logP [13]: 0.13 | Log 1/ID75 (uM L-1) [9]: 2.72 | Log 1/MIC (mM L-1) [10]: 1.06

CC1=C(N2CC2C)C(=O)C(CCOC(N)=O)=C(N2CC2C)C1=O (stereo not given)
E 1/2 [1]: -0.235 | DNA cross-link ratio [12]: 0.13 | Log 1/D125 (mM kg-1) [3]: 2.31 | Log 1/D125 (L1210) (mM kg-1) [5]: 1.89 | Log Kobs [6]: -3.67 | Log 1/conc (mM min-1 L-1) [7]: 0.56 | pKa [8]: 9.7

CCC1=C(N2CC2)C(=O)C(Br)=C(N2CC2)C1=O
Log k GSH (s-1) [11]: -3 | E 1/2 [1]: -0.21 | DNA cross-link ratio [12]: 0.15 | Log 1/D125 (mM kg-1) [3]: 2.6 | Log 1/LD50 (mM kg-1) [4]: 1.39 | Log 1/D125 (L1210) (mM kg-1) [5]: 1.41 | Log Kobs [6]: -4.3 | Log 1/conc (mM min-1 L-1) [7]: 2.42 | pKa [8]: 8.8 | Log 1/ID75 (uM L-1) [9]: 2.82 | Log 1/MIC (mM L-1) [10]: 1.57

CC1=C(N2CC2)C(=O)C(CCOC(N)=O)=C(N2CC2)C1=O
Log k GSH (s-1) [11]: -4.92 | E 1/2 [1]: -0.213 | DNA cross-link ratio [12]: 0.27 | Log 1/D125 (mM kg-1) [3]: 3.49 | Log 1/LD50 (mM kg-1) [4]: 1.99 | Log 1/D125 (L1210) (mM kg-1) [5]: 2.86 | Log Kobs [6]: -4.05 | Log 1/conc (mM min-1 L-1) [7]: 1.02 | pKa [8]: 8.9 | Log 1/ID75 (uM L-1) [9]: 1.82

O=C1C(F)=C(N2CC2)C(=O)C(N2CC2)=C1N1CC1
Log k GSH (s-1) [11]: -2.24 | E 1/2 [1]: -0.171 | DNA cross-link ratio [12]: 0.17 | Log 1/LD50 (mM kg-1) [4]: 1.62 | Log 1/D125 (L1210) (mM kg-1) [5]: 1.95 | Log Kobs [6]: -3.75 | Log 1/conc (mM min-1 L-1) [7]: 1.72 | pKa [8]: 7.8 | Log 1/ID75 (uM L-1) [9]: 2.32 | Log 1/MIC (mM L-1) [10]: 1.79

CCOC(=O)NC1=C(N2CC2C)C(=O)C(NC(=O)OCC)=C(N2CC2C)C1=O (stereo not given)
E 1/2 [1]: -0.145 | DNA cross-link ratio [12]: 0.02 | Log 1/D125 (mM kg-1) [3]: 1.94 | Log 1/LD50 (mM kg-1) [4]: 0.69 | Log 1/D125 (L1210) (mM kg-1) [5]: 1.59 | Log Kobs [6]: -3.57 | Log 1/conc (mM min-1 L-1) [7]: 1.26 | pKa [8]: 8.5
